Assay results from ChEMBL document CHEMBL5321226, “Structure-directed identification of pyridine-2-methylamine derivatives as MmpL3 inhibitors for use as antitubercular agents” (Eur J Med Chem, 2023).
Converted amounts (≈) assume the structure as drawn.

How the values were obtained:
[1] = Cytotoxicity against African green monkey Vero cells assessed as reduction in cell viability incubated for 72 hrs by alamar blue staining based fluorescence microplate reader analysis; format: toxicity; conditions: African green monkey (Chlorocebus sabaeus)
Outline: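 Vero cell cytotoxicity was read out by Alamar Blue (MABA) and expressed as IC50. Other details follow earlier reports.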

[2] = target: Voltage-gated inwardly rectifying potassium channel KCNH2 (Homo sapiens, UniProt Q12809); test: Inhibition of human ERG at 10 uM by patch-clamp electrophysiology assay; format: toxicity
Chain of Voltage-gated inwardly rectifying potassium channel KCNH2 (Q12809 whole entry): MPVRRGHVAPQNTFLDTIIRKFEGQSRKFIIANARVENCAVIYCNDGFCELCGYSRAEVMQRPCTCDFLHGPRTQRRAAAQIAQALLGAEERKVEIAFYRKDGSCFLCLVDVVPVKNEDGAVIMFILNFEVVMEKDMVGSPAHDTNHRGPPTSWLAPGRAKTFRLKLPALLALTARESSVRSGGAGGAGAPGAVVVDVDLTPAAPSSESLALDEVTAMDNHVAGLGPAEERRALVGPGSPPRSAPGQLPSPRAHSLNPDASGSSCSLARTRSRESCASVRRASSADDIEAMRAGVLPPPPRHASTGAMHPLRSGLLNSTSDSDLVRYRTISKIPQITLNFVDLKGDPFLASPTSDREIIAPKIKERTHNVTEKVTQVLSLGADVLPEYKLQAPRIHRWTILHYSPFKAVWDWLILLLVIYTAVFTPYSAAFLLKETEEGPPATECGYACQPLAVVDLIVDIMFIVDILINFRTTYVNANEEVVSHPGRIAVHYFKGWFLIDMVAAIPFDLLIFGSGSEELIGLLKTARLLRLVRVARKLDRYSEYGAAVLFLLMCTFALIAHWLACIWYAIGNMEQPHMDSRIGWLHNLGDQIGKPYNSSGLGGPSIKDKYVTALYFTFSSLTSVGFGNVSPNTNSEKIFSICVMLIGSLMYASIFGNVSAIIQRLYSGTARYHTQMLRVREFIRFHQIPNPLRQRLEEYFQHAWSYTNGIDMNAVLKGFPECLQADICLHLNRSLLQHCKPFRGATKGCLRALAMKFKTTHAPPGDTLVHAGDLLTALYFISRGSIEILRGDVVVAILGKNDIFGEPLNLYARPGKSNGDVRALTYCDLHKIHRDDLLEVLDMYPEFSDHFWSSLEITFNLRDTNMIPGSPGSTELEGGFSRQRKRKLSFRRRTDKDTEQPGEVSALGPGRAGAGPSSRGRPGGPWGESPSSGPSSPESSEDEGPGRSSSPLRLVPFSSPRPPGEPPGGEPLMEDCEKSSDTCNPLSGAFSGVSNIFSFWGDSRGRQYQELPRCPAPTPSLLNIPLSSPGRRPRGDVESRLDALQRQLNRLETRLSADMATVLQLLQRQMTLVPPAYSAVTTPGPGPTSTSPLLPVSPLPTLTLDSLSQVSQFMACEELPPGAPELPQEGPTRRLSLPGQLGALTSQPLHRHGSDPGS
Outline: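 hERG K+ channel current was measured by manual patch-clamp electrophysiology with the test compound at 10 μM. […] The inhibition rate is the average of three individual measurements.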

[3] = Metabolic stability in human liver microsomes assessed as parent compound remaining and mesured after 60 mins in absence of NADPH; format: ADME, Microsome; conditions: 1 h
[4] = Metabolic stability in human liver microsomes assessed as half life and mesured upto 60 mins in presence of NADPH; format: ADME, Microsome; conditions: 1 h
Outline: (§1)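 Compounds were incubated with human liver microsomes for 60 min, with or without NADPH cofactor. Substrate concentration after 60 min was normalized to the time-zero concentration to give % remaining. Half-life was derived from the incubations, and intrinsic clearance was calculated as CLint(mic) = 0.693/half-life/mg microsomal protein per mL.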

[5] = Metabolic stability in human liver microsomes assessed as parent compound remaining and mesured after 60 mins in presence of NADPH; format: ADME, Microsome; conditions: read-out: Stability; outline: as §1
[6] = Metabolic stability in human liver microsomes assessed as intrinsic clearance and mesured upto 60 mins in presence of NADPH; format: ADME, Microsome; conditions: 1 h
[7] = test system: Mycobacterium tuberculosis; test: Antimycobacterial activity against drug susceptible Mycobacterium tuberculosis V4207 assessed as bacterial growth inhibition incubated for 7 to 14 days by MABA assay; format: functional; conditions: time 7-14 day
[8] = Mycobacterium tuberculosis, V4207, read-out: MIC90

CC(C)c1ccc(-c2cncc(CN3CC[Si](C)(C)CC3)c2)cc1
IC50 at 72 h [1]: ≥ 32 µg/mL

CC(C)c1ccc(-c2ccnc(CN3CCC4(CC3)OCCCO4)c2)cc1
IC50 at 72 h [1]: ≥ 32 µg/mL

CC(C)c1ccc(-c2ccnc(CNC3CCCCCCC3)c2)cc1
IC50 at 72 h [1]: 16 µg/mL (≈ 47.5 µM)

c1ccc(-c2ccc(-c3ccnc(CN4CCC5(CCCCC5)CC4)c3)cc2)cc1
IC50 at 72 h [1]: ≥ 32 µg/mL

C[Si]1(C)CCN(Cc2cc(-c3ccc(C4CCCCC4)cc3)ccn2)CC1
IC50 at 72 h [1]: ≥ 32 µg/mL

c1ccc(-c2ccc(-c3ccnc(CN4CCC5(CCCC5)CC4)c3)cc2)cc1
inhibition (INH) [2]: 52.7%
Stability [3]: Stable
t1/2 [4]: 49.5 min
remaining at 1 h [5]: 43.1%
IC50 at 72 h [1]: 16 µg/mL (≈ 41.8 µM)
CLH [6]: 28 µL/min/mg

CC(C)Cc1ccc(-c2ccnc(CN3CC[Si](C)(C)CC3)c2)cc1
IC50 at 72 h [1]: ≥ 32 µg/mL

c1cc(-c2ccc(-c3ccoc3)cc2)cc(CN2CCC3(CCCC3)CC2)n1
Stability [3]: Stable
t1/2 [4]: 1.8 min
remaining at 1 h [5]: 0.2%
CLH [6]: 758 µL/min/mg

CC(C)Cc1ccc(-c2ccnc(CN3CCC(C)CC3)c2)cc1
IC50 at 72 h [1]: ≥ 32 µg/mL

CC(C)c1ccc(-c2ccnc(CNC3CCCCCC3)c2)cc1
IC50 at 72 h [1]: 16 µg/mL (≈ 49.6 µM)

CC(C)c1ccc(-c2ccnc(CNC34CC5CC(CC(C5)C3)C4)c2)cc1
IC50 at 72 h [1]: 16 µg/mL (≈ 44.4 µM)

CC(C)(C)c1ccc(-c2ccnc(CN3CC[Si](C)(C)CC3)c2)cc1
IC50 at 72 h [1]: 16 µg/mL (≈ 45.4 µM)

Cc1ccc(-c2ccc(-c3ccnc(CN4CCC5(CCCC5)CC4)c3)cc2)cc1
IC50 at 72 h [1]: ≥ 32 µg/mL

CC(C)c1ccc(-c2ccnc(CN3CCC4(CCCC4)CC3)c2)cc1
Stability [3]: Stable
t1/2 [4]: 11.3 min
remaining at 1 h [5]: 1.5%
CLH [6]: 122.9 µL/min/mg

Clc1ccc(-c2ccc(-c3ccnc(CN4CCC5(CCCC5)CC4)c3)cc2)cc1
IC50 at 72 h [1]: ≥ 32 µg/mL

CC(C)c1ccc(-c2nc(CN3CC[Si](C)(C)CC3)co2)cc1
IC50 at 72 h [1]: ≥ 32 µg/mL

CC(C)c1ccc(-c2ccnc(CNC3C4CC5CC(C4)CC3C5)c2)cc1 (stereo not drawn)
IC50 at 72 h [1]: ≥ 32 µg/mL

CC(C)c1ccc(-c2ccnc(CN3CC[Si](C)(C)CC3)c2)cc1
IC50 at 72 h [1]: ≥ 32 µg/mL

C[Si]1(C)CCN(Cc2cc(-c3ccc(-c4ccccc4)cc3)ccn2)CC1
IC50 at 72 h [1]: ≥ 32 µg/mL

O=C(O)Cc1ccccc1Nc1c(Cl)cccc1Cl [DICLOFENAC]
Stability [3]: Stable

NNC(=O)c1ccncc1 [ISONIAZID]
MIC90 [7]: 0.04 µg/mL (≈ 0.292 µM)

NC[C@H]1O[C@H](O[C@H]2[C@H](O)[C@@H](O[C@H]3O[C@H](CO)[C@@H](O)[C@H](N)[C@H]3O)[C@H](N)C[C@@H]2N)[C@H](O)[C@@H](O)[C@@H]1O [KANAMYCIN]
MIC90 [7, 8]: 2 µg/mL (≈ 4.13 µM)

C[C@H]1COc2c(N3CCN(C)CC3)c(F)cc3c(=O)c(C(=O)O)cn1c23 [LEVOFLOXACIN ANHYDROUS]
MIC90 [7, 8]: 0.125 µg/mL (≈ 0.346 µM)

CC1COc2c(N3CCN(C)CC3)c(F)cc3c(=O)c(C(=O)O)cn1c23 (stereo not drawn) [OFLOXACIN]
MIC90 [7, 8]: 0.5 µg/mL (≈ 1.38 µM)

CO[C@H]1/C=C/O[C@@]2(C)Oc3c(C)c(O)c4c(O)c(c(/C=N/N5CCN(C)CC5)c(O)c4c3C2=O)NC(=O)/C(C)=C\C=C\[C@H](C)[C@H](O)[C@@H](C)[C@@H](O)[C@@H](C)[C@H](OC(C)=O)[C@@H]1C [RIFAMPIN]
MIC90 [7, 8]: 0.063 µg/mL (≈ 0.0766 µM)

C[C@]12CC[C@H]3[C@@H](CCC4=CC(=O)CC[C@@]43C)[C@@H]1CC[C@@H]2O [TESTOSTERONE]
Stability [3]: Stable
remaining at 1 h [5]: 3.9%
